Calls of active or inactive are those of the source. No cut-off for these calls is given here. *1 amine or outer side, *2 acyl side, *3 side chain or, on linkers, in order; H or OH if unused. Where a SMILES comes first, the peptide text is derived from it. Bridges are numbered along the chain shown (N, C = ends). [ ]: non-standard residue; d: D form. hTyr = N[C@@H](CCc1ccc(O)cc1)C(=O)O; NMeA = CN[C@@H](C)C(=O)O; CO = O=C([*:1])[*:2]
Tests used:
Trypsin [1] = biological target: T1, Trypsin (Homo sapiens, UniProt P07477+P07478+P35030); assay: Inhibition of trypsin (unknown origin) using benzoyl-L-arginine-p-nitroanilide hydrochloride as substrate preincubated at 45.5 uM for 5 mins before substrate addition measured after 30 mins; assay type: protein assay
Summary of the method: (§1)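 Trypsin stock 1 mg/mL in 0.05 M Tris-HCl/100 mM NaCl/1 mM CaCl2, pH 7.5. Substrate in 1:9 DMSO/Tris buffer. Samples from 1 mg/mL DMSO stocks. Enzyme and sample are preincubated in buffer at 37 °C for 5 min. Substrate is then added and kinetics are read at 405 nm, 37 °C, for 30 min. Percent inhibition is taken against a DMSO vehicle control.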

Prothrombin [2] = biological target: T2, Prothrombin (Homo sapiens, UniProt P00734); assay: Inhibition of thrombin (unknown origin) using z-Gly-Pro-Arg-4MbetaNA-acetate as substrate preincubated at 45.5 uM for 20 mins before substrate addition measured after 20 mins
Summary of the method: (§2)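 Thrombin stock 0.5 mg/mL in 0.2 M Tris-HCl, pH 8. Substrate stock 0.5 mg/mL in water. Test samples from 1 mg/mL DMSO stocks. Enzyme and sample are preincubated in buffer at 25 °C for 20 min. Substrate is then added and kinetics are read at 405 nm, 25 °C, for 20 min. Percent inhibition is taken against a DMSO-only control.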

Prothrombin [3] = biological target: T2, Prothrombin; assay: Inhibition of thrombin (unknown origin) using z-Gly-Pro-Arg-4MbetaNA-acetate as substrate preincubated for 20 mins before substrate addition measured after 20 mins; summary of the method: as §2
Trypsin [4] = biological target: T1, Trypsin; assay: Inhibition of trypsin (unknown origin) using benzoyl-L-arginine-p-nitroanilide hydrochloride as substrate preincubated for 5 mins before substrate addition measured after 30 mins; assay type: protein assay; summary of the method: as §1

Structure (SMILES)	inhibition (Trypsin [1])	inhibition (Prothrombin [2])	IC50 (Trypsin [4]) [µM]	inhibition (Trypsin [4])	further results
CC[C@H](C)[C@@H]1NC(=O)[C@H](Cc2ccccc2)N(C)C(=O)[C@H]([C@@H](C)CC)N2C(=O)[C@H](CC[C@H]2OC)NC(=O)[C@H](CCCNC(=N)N)NC(=O)[C@@H](NC(=O)[C@H](O)COS(=O)(=O)O)[C@@H](C)OC1=O				Active	
CC[C@H](C)[C@@H]1NC(=O)[C@H](Cc2ccccc2)N(C)C(=O)[C@H]([C@@H](C)CC)N2C(=O)[C@H](CC[C@H]2OC)NC(=O)[C@H](CCCNC(=N)N)NC(=O)[C@@H](NC(=O)[C@@H](COS(=O)(=O)O)OS(=O)(=O)O)[C@@H](C)OC1=O				Active	
CC[C@H](C)[C@@H]1NC(=O)[C@H](Cc2ccccc2)N(C)C(=O)[C@H]([C@@H](C)CC)N2C(=O)[C@H](CC[C@H]2O)NC(=O)[C@H](CCCNC(=N)N)NC(=O)[C@@H](NC(=O)[C@@H](COS(=O)(=O)O)OS(=O)(=O)O)[C@@H](C)OC1=O				Active	
C=C(C)C(O)CC/C(C)=C/CN(CCCC(C(=O)[O-])[N+](C)(C)C)C(=N)N (stereo not given)	inactive	inactive			
CC[C@H](C)[C@@H]1NC(=O)[C@H](Cc2ccccc2)N(C)C(=O)[C@H]([C@@H](C)CC)N2C(=O)[C@H](CC[C@H]2O)NC(=O)[C@H](CCCNC(=N)N)NC(=O)[C@@H](NC(=O)[C@H](O)COS(=O)(=O)O)[C@@H](C)OC1=O				Active	
CC[C@H](C)[C@@H]1NC(=O)[C@H](NC(=O)N[C@@H](CCCNC(=N)N)C(=O)O)CCCCNC(=O)[C@H](Cc2ccccc2)NC(=O)[C@H](C)N(C)C(=O)[C@H](CCc2ccc(O)cc2)NC1=O ({Arg-CO}-[dK]I[hTyr][NMeA]F; lactam 1-C)	inactive	inactive			

Continued, in another order:

inhibition (Trypsin [1])	inhibition (Prothrombin [2])	IC50 (Trypsin [4]) [µM]	Structure (SMILES)	inhibition (Trypsin [4])	further results
inactive	inactive		NC(=O)[C@@H]1C[C@@H]2CC[C@H](O)C[C@@H]2N1C(=O)[C@@H](Cc1ccc(O)cc1)NC(=O)[C@H](O)Cc1ccc(O)cc1		
		30.8	N=C(N)NCCCCNC(=O)[C@@H]1C[C@@H]2CC[C@@H](O)C[C@@H]2N1C(=O)[C@H](Cc1ccccc1)NC(=O)[C@@H](O)Cc1ccc(O)c(Cl)c1		IC50 (Prothrombin [3]): 15.5 µM
inactive	inactive		NC(=O)[C@@H]1C[C@@H]2CC[C@H](O)C[C@@H]2N1C(=O)[C@@H](Cc1ccccc1)NC(=O)[C@H](O)Cc1ccc(O)cc1		
	inactive	19	N=C(N)NCCCCNC(=O)[C@@H]1C[C@@H]2CC[C@@H](O)C[C@@H]2N1C(=O)[C@H](Cc1ccccc1)NC(=O)[C@H](O)Cc1ccc(O)c(Cl)c1		
	inactive	7.3	CC(C)C[C@@H](NC(=O)[C@H](O)Cc1cc(Cl)c(O)c(Cl)c1)C(=O)N1[C@H](C(=O)NCCCCNC(=N)N)C[C@@H]2CC[C@@H](OS(=O)(=O)O)C[C@@H]21		
	inactive	9.5	CC(C)C[C@@H](NC(=O)[C@H](O)Cc1ccc(O)c(Cl)c1)C(=O)N1[C@H](C(=O)NCCCCNC(=N)N)C[C@@H]2CC[C@@H](OS(=O)(=O)O)C[C@@H]21		
